Measurements published in ChEMBL document CHEMBL1240529, “Synthesis, anti-inflammatory activity, and in vitro antitumor effect of a novel class of cyclooxygenase inhibitors: 4-(aryloyl)phenyl methyl sulfones” (J Med Chem, 2010).

Key:
HT-29 = test: Cytotoxicity against human HT-29 cells by MTT assay; format: functional, cell-based
Outline: (§1)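 Cells were grown in MEM with 10% FBS and antibiotics at 37 °C, 5% CO2, plated at 2.0 × 10^4 cells/well and grown for 72 h. Compound or 0.1% DMSO was added, then MTT (5 mg/mL) for 3 h at 37 °C, read at 570 nm (690 nm blank). […] Inhibition = (DMSO control − treated)/control; two experiments in duplicate.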

[1] = biological target: T1, Prostaglandin G/H synthase 1 (Ovis aries, UniProt P05979); test: Inhibition of sheep COX1 by spectrophotometry
T1 sequence (P05979 whole entry): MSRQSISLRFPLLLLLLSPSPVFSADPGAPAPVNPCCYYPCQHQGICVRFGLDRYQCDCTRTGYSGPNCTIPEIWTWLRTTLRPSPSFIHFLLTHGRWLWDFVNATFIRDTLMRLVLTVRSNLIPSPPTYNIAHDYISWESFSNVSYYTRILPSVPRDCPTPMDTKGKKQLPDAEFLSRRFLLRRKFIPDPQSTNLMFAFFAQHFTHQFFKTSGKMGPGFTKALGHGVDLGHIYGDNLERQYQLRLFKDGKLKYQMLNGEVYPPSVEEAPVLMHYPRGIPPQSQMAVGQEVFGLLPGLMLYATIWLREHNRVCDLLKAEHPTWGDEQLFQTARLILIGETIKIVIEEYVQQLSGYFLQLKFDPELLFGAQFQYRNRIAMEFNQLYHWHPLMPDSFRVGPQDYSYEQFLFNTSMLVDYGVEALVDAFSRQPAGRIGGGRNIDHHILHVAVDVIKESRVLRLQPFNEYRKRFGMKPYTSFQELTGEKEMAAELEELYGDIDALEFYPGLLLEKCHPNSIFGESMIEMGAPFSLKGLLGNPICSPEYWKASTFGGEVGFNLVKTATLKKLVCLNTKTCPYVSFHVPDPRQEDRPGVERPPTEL

K562 = test: Cytotoxicity against human K562 cells assessed as inhibition of cell viability at 10 uM by trypan blue dye exclusion
Rattus norvegicus [2] = test: Antiinflammatory activity in Sprague-Dawley rat assessed as inhibition of carrageenan induced paw swelling at 70 mg/kg, po after 4 hrs
Rattus norvegicus [3] = test: Antiinflammatory activity in Sprague-Dawley rat assessed as inhibition of carrageenan induced paw swelling at 70 mg/kg, po after 3 hrs
[4] = Cytotoxicity against human HDF cells assessed as inhibition of cell viability at 100 uM by MTT assay; format: cell-based; conditions: read-out: INH; outline: as §1
NCI-H460 = test: Cytotoxicity against human NCI-H460 cells assessed as inhibition of cell viability at 10 uM by MTT assay; format: functional; outline: as §1

SMILES	IC50 (HT-29) [µM]	IC50 [1] [µM]	inhibition at 10 µM (K562) [%]	inhibition in vivo at 70 mg/kg (Rattus norvegicus [2]) [%]	inhibition in vivo at 70 mg/kg (Rattus norvegicus [3]) [%]	cytotoxicity at 100 µM [4] [%]	inhibition at 10 µM (NCI-H460) [%]
CS(=O)(=O)c1ccc(C(=O)c2ccoc2)cc1	104	150	8.3	22.2	27	36.2	6
CS(=O)(=O)c1ccc(C(=O)c2ccco2)cc1	383	15.1	8.3	37.8	45.5	30.7	3
CS(=O)(=O)c1ccc(C(=O)c2cccs2)cc1	122	–	1	56	59.7	25.7	3
CS(=O)(=O)c1ccc(C(=O)c2ccsc2)cc1	75.7	144	14.6	–	–	31.2	2
CS(=O)(=O)c1ccc(C(=O)c2ccc(Br)cc2)cc1	100	150	6.2	8.1	22	29.4	12.7
CS(=O)(=O)c1ccc(C(=O)c2ccc(F)cc2)cc1	–	107	–	–	–	–	–
CS(=O)(=O)c1ccc(-c2ccccn2)cc1	–	89.6	–	51.4	53.7	–	–
CS(=O)(=O)c1ccc(Nc2ccc(F)cc2)cc1	130	141	13.5	32.6	41.9	37.4	1.8
CS(=O)(=O)c1ccc(-n2cccc2)cc1	146	86	1	–	–	28.9	3
CS(=O)(=O)c1ccc(-n2ccc3ccccc32)cc1	85	78.7	16.6	46	48.7	34.3	12.2
Cn1cc(C(=O)c2ccc(S(C)(=O)=O)cc2)c2ccccc21	70.4	76.4	2.1	–	–	30.8	7
CS(=O)(=O)c1ccc(C(=O)c2cccn2-c2ccccc2F)cc1	34.1	183	2.1	4.4	13.7	45	13.3
CS(=O)(=O)c1ccc(C(=O)c2ccn(-c3ccccc3F)c2)cc1	96.1	34.6	12.5	–	–	13.4	54.8
CS(=O)(=O)c1ccc(C(=O)c2c[nH]c3ccccc23)cc1	–	26.7	–	–	–	–	–
CS(=O)(=O)c1ccc(C2Oc3ccccc3-n3cccc32)cc1 (configuration not stated)	100	177	13.5	–	–	12.3	6.6
CS(=O)(=O)c1ccc(N2CCN(c3ccc(F)cc3)CC2)cc1	65.8	80	17.7	–	–	36.1	3.1
Cc1ccc(-c2cc(C(F)(F)F)nn2-c2ccc(S(N)(=O)=O)cc2)cc1 [CELECOXIB]	45.5	–	38.8	–	–	92	9.75
CC(C)Cc1ccc([C@H](C)C(=O)O)cc1 [DEXIBUPROFEN]	–	–	–	23.9	–	–	–
CC(C)[C@H](CO)Nc1nc(Nc2cccc(Cl)c2)c2ncn(C(C)C)c2n1 [PURVALANOLA]	> 100	–	75.1	–	–	88.6	3.98
